Source: PubChem
TAAR1 antagonist – antagonists of human TAAR1. inhibition, % at 3 µM. actives 1.5% (n = 360,000). CHO RD-HGA16 TAAR1, Fluo-8 calcium fluorescence, antagonist. Q96RJ0. AID 624466;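 active means inhibition above a per-plate cutoff, the mean inhibition of test compounds on that plate plus 3 SD, cut at about 49% in these data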
Target sequence (Q96RJ0 whole entry, looked up): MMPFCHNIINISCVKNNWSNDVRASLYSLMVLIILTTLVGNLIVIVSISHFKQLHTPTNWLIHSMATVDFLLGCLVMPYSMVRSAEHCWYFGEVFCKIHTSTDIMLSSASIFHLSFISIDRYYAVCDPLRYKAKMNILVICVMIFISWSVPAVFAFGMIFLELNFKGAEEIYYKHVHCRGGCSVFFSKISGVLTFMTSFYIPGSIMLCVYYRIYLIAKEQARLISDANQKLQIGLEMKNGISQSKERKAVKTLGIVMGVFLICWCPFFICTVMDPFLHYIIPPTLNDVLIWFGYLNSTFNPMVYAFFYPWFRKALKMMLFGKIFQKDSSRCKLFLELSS
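Test system: hTAAR1-expressing CHO RD-HGA16 cells, Gα16-coupled; Probe or stimulus: EC80 β-phenethylamine stimulus; Compound dosing: single nominal final test compound concentration of 3 µM; Timing: 140 s kinetic read after compound, 140 s after agonist; Signal: Fluo-8 calcium-sensitive fluorescence; Measure: % inhibition of agonist calcium response; Controls: DMSO and EC80 PEA controls.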
OX1R antag-1 – blocks the human orexin 1 receptor. O43613. OX1R-expressing cells, FRET antagonist read-out. inhibition, % at 6.6 µM. actives 1.8% (n = 330,000); in the data active means inhibition mostly above about 38%, no sharp cut-off; inactive means mostly below about 40%
Target sequence (O43613 whole entry, looked up): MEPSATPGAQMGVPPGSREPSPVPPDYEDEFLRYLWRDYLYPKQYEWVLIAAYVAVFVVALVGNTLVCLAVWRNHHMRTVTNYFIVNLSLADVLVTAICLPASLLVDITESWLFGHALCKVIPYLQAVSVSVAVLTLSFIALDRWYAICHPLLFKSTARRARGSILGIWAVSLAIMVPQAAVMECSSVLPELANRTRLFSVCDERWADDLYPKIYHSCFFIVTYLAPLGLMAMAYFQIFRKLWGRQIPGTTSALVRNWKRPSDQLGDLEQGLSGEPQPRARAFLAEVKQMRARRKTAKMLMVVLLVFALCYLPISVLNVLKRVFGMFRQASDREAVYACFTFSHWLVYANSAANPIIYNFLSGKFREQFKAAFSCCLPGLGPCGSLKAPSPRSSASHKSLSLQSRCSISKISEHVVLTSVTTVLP
GPR7 antagonist – blocks human GPR7 receptor signaling. inhibition, % at 4.4 µM. P48145. actives 1.1% (n = 290,000). GPR7-expressing cells, fluorescence antagonist assay; in the data active means inhibition above about 16%, passing the limit was not always enough;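 further: cells stimulated with the agonist NPW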
OX1R antag-2 – blocks the human orexin 1 receptor; CHO/OX1R cells, Fluo-8 calcium fluorescence, orexin A; inhibition, % at 5 µM; actives 0.43% (n = 330,000);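 active means inhibition above its plate's threshold, mean inhibition of all tested compounds on the plate plus 3 SD, cut at about 37% in these data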
TAAR1 ag – human TAAR1 agonism. activation, % at 3 µM. actives 0.99% (n = 360,000). Q96RJ0. AID 624467. CHO RD-HGA16 TAAR1, Fluo-8 calcium fluorescence; vehicle wells 0%, saturating PEA agonist 100%;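 active means activation above the mean activation of all test compounds in the run plus 3 SD, cut at about 38% in these data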
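Repeats: no replicates (n 1) | Material: CHO-derived RD-HGA16 cells with stable Gα16 and human TAAR1 | Technique: Kinetic Fluo-8 calcium fluorescence | Schedule: 17-24 h seeding, 75 min 37 °C dye, 30 min RT | Evaluation: % activation from peak over basal fluorescence ratio, DMSO-to-PEA scaled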
CHO parental Ca – counter-screen: ATP calcium response change in parental CHO cells. parental CHO-K1, ATP-induced calcium, Fluo-8 fluorescence. inhibition, % at 5.6 µM. actives 0.63% (n = 330,000). AID 463079;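 active means inhibition above that plate's mean sample inhibition plus 3 SD, cut at about 26% in these data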
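Assay system: parental CHO cells; Read-out basis: percent inhibition of ATP-evoked calcium rise, normalized to controls; Benchmarks: ATP and no-ATP DMSO wells; Compound dosing: single nominal dose of 5.6 µM per compound; Signal: Fluo-8 calcium dye fluorescence; Also added: ATP as calcium-mobilizing challenge; Repeats: singlicate.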
nonsel antag count – nonselective antagonist in TAAR1 antagonist counter-screen | inhibition, % at 3 µM | counterscreen cell line, calcium fluorescence, antagonist mode | AID 651780 | actives 77% (n = 2,400) | shares compounds with TAAR1 antagonist; in the data active means inhibition above about 22%;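 further: CHO-Ga16 host cells stimulated with ATP at an EC80 level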
TAAR1 antag conf – confirmation of human TAAR1 antagonists; shares compounds with TAAR1 antagonist; TAAR1-expressing cells, fluorescence antagonist read-out; inhibition, % at 3 µM; actives 40% (n = 2,400); AID 651785; in the data active means inhibition above about 49%;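 further: CHO-Ga16 host cells challenged with agonist PEA near its EC80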
Ga16 ag counter – counter-screen for TAAR1 antagonists: nonselective Ga16 agonists | shares compounds with TAAR1 antagonist | Ga16-expressing cells, calcium fluorescence, agonist counterscreen | activation, % at 3 µM | actives 18% (n = 2,400); in the data active means activation above about 12%
TAAR1 ag counter – counter-screen for human TAAR1 antagonists: TAAR1 agonists; hTAAR1 cell line, fluorescence activation, agonist mode; shares compounds with TAAR1 antagonist; AID 651955; activation, % at 3 µM; actives 2% (n = 2,400); in the data active means activation above about 37%;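 further: CHO cells stably expressing TAAR1 with calcium dye readout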
Each line names hits and unclear results; the compound was inactive in the other large screens (follow-up assays come after a bar, where shown). In the library only some 4.6% were active in any assay of this set; here they are far more common.

CC12CCC(C(=O)NCCc3ccccc3)(OC1=O)C2(C)C (centres undefined)	none
Cc1sc2ncnc(N3CCC(C(=O)N(C)CC(=O)Nc4ccccc4Br)CC3)c2c1C	TAAR1 antagonist 63 | nonsel antag count 27 | TAAR1 antag conf inactive | Ga16 ag counter inactive | TAAR1 ag counter inactive
CCn1c(NC(=O)c2cccc(Cn3cc(Cl)cn3)c2)nc2ccccc21	TAAR1 antagonist 65.6 | nonsel antag count 26.4 | TAAR1 antag conf inactive | Ga16 ag counter inactive | TAAR1 ag counter inactive
CCC1CCCCN1S(=O)(=O)c1ccc(C(=O)Nc2nnc(C3CC3)o2)cc1 (centres undefined)	none
O=S(=O)(c1ccccc1)N1CCN(c2nc(-c3cccnc3)nc3ccccc23)CC1	TAAR1 antagonist 68.9 (no result: OX1R antag-1, GPR7 antagonist, OX1R antag-2, CHO parental Ca) | nonsel antag count 26.3 | TAAR1 antag conf inactive | Ga16 ag counter inactive | TAAR1 ag counter inactive
CCC(=O)c1ccc(OCC(=O)OCC(=O)Nc2ccc(C)c(S(=O)(=O)N3CCCCC3)c2)cc1	TAAR1 antagonist 67 (no result: GPR7 antagonist) | nonsel antag count 56 | TAAR1 antag conf 57 | Ga16 ag counter 17 | TAAR1 ag counter inactive
CCOc1ccc(N=Nc2ccc(O)c3ncccc23)cc1	none (no result: OX1R antag-1, OX1R antag-2, CHO parental Ca)
COc1cccc(C(=O)NCC2CCCN2S(=O)(=O)c2cccs2)c1 (centres undefined)	none (no result: GPR7 antagonist)
CC(OC(=O)[C@@H]1CCCN1C(=O)c1cccs1)C(=O)Nc1cccc([N+](=O)[O-])c1 (some centres undefined)	TAAR1 antagonist 66 (no result: GPR7 antagonist) | nonsel antag count 42 | TAAR1 antag conf inactive | Ga16 ag counter 13 | TAAR1 ag counter inactive
COc1ccc(CC(N)c2csc(NC(=O)Nc3ccc(OC)cc3)n2)cc1 (centres undefined)	none (no result: OX1R antag-1, GPR7 antagonist, OX1R antag-2, CHO parental Ca)
Oc1ccccc1N1CCN(C(=S)Nc2ccc(SC(F)F)cc2)CC1	TAAR1 antagonist 83 | nonsel antag count 42 | TAAR1 antag conf 55 | Ga16 ag counter 14 | TAAR1 ag counter inactive
O=C(Nc1cccc(-c2nnc(-c3ccco3)o2)c1)C(c1ccccc1)c1ccccc1	TAAR1 antagonist 64 | nonsel antag count 29 | TAAR1 antag conf inactive | Ga16 ag counter inactive | TAAR1 ag counter inactive
CCOC(=O)Cc1csc(NC(=O)c2cc(-c3ccncc3)nc3ccccc23)n1	TAAR1 antagonist 64 (no result: GPR7 antagonist) | nonsel antag count 33 | TAAR1 antag conf 50 | Ga16 ag counter inactive | TAAR1 ag counter inactive
Cc1cccc(NC(=O)Cn2nnc(-c3cccs3)n2)c1C	TAAR1 antagonist 66 | nonsel antag count inactive | TAAR1 antag conf inactive | Ga16 ag counter inactive | TAAR1 ag counter inactive
NC(=O)CSc1nc2sc(-c3ccccc3)cc2c(=O)n1N	none
COC(=O)[C@]12CCCCC=C1N(Cc1cccc3ccccc13)C(=O)[C@H](CC(=O)N1CCCCC1)C2	TAAR1 antagonist 62 (no result: OX1R antag-1, GPR7 antagonist, OX1R antag-2, CHO parental Ca) | nonsel antag count 22 | TAAR1 antag conf inactive | Ga16 ag counter inactive | TAAR1 ag counter inactive
CCOc1ccccc1N(CC(=O)Nc1cccc(OC)c1)S(=O)(=O)c1ccccc1	TAAR1 antagonist 52.2 | nonsel antag count inactive | TAAR1 antag conf inactive | Ga16 ag counter inactive | TAAR1 ag counter inactive
COc1ccccc1NC(=O)c1ccc(NC(=O)COC(=O)C2(C)CC2(Cl)Cl)cc1 (centres undefined)	TAAR1 antagonist 63 | nonsel antag count 29 | TAAR1 antag conf 61 | Ga16 ag counter inactive | TAAR1 ag counter inactive
Cc1[nH]c(C)c(S(=O)(=O)NCc2ccc(N(C)C)cc2)c1C(=O)N1CCCC1	none
CC(C)(C)c1cc(C(=O)NNS(=O)(=O)c2ccccc2)n[nH]1	none
O=C(COC(=O)c1cc(Cl)nc(Cl)c1)NCCc1ccc(F)cc1	none (no result: GPR7 antagonist)
S=C(NCc1ccco1)Nc1ccc(Cl)c(Cl)c1	none
O=C(CN1C(=O)COc2ccc(S(=O)(=O)N3CCOCC3)cc21)NCc1ccco1	none
N#Cc1c(N)[nH]c2ccc(Sc3ccccc3)cc12	TAAR1 antagonist 54 (no result: OX1R antag-1, GPR7 antagonist, OX1R antag-2, CHO parental Ca) | nonsel antag count 28 | TAAR1 antag conf inactive | Ga16 ag counter 12 | TAAR1 ag counter inactive
Cc1ccc(S(=O)(=O)N(C)C)cc1NC(=O)c1cc(-c2ccncc2)nc2ccccc12	TAAR1 antagonist 54 (no result: GPR7 antagonist) | nonsel antag count inactive | TAAR1 antag conf inactive | Ga16 ag counter inactive | TAAR1 ag counter inactive
C/C(=N\NC(=O)c1cc2ccccc2cc1O)c1cc2ccccc2o1	TAAR1 antagonist 60 | nonsel antag count 62 | TAAR1 antag conf 88 | Ga16 ag counter 37 | TAAR1 ag counter inactive
Nc1ccc(S(=O)(=O)NCC(=O)OC2CCOC2=O)cc1[N+](=O)[O-] (centres undefined)	none (no result: GPR7 antagonist)
O=S(=O)(c1ccc(F)c(F)c1F)N1CCN(C(=S)NCc2ccccc2)CC1	none
CCC1CN(C(=O)N2CCC(C(=O)Nc3ccccc3OC)CC2)c2ccccc2O1 (centres undefined)	TAAR1 antagonist 61 | nonsel antag count 22 | TAAR1 antag conf inactive | Ga16 ag counter inactive | TAAR1 ag counter inactive
CCOC(=O)C1=C(C)NC(C)=C(C(=O)OCC)C1C(=O)OCC(=O)NC1(C#N)CCCCC1	TAAR1 antagonist 63 (no result: GPR7 antagonist) | nonsel antag count 29 | TAAR1 antag conf 54 | Ga16 ag counter inactive | TAAR1 ag counter inactive
COC(=O)C1=C(C)N=C2SCCC(=O)N2C1c1ccc(OC(=O)c2ccco2)cc1 (centres undefined)	none (no result: OX1R antag-1, OX1R antag-2, CHO parental Ca)
COc1ccc(-c2csc(NC(=S)NC(=O)c3ccco3)n2)cc1	none
O=C(Nc1nc(-c2ccccc2)c(-c2ccccc2)s1)c1ccc(S(=O)(=O)N2CCCC2)cc1	TAAR1 antagonist 107 | nonsel antag count inactive | TAAR1 antag conf inactive | Ga16 ag counter inactive | TAAR1 ag counter inactive
COc1ccc(-c2c(C#Cc3ccsc3)c3cc(-c4ccc(C(N)=O)cc4)ccc3n2C)cc1	TAAR1 antagonist 102 (no result: GPR7 antagonist) | nonsel antag count inactive | TAAR1 antag conf 90 | Ga16 ag counter inactive | TAAR1 ag counter inactive
Cc1cc(=O)n(C)c(=O)n1CCCCCCOc1ccc([N+](=O)[O-])cc1	none (no result: TAAR1 antagonist, TAAR1 ag)
Cn1c(=O)cc(OCCCC(=O)NCc2ccco2)c2ccccc21	none
O=C(NCc1ccccc1)[C@@H]1CCCN1C(=O)[C@H]1CCCN1C(=O)c1cccs1	none (no result: OX1R antag-1, GPR7 antagonist, OX1R antag-2, CHO parental Ca)
O=C1NC[C@H](CCCCN2C[C@H](Cc3ccc(O)cc3)N(CCC3CCCCC3)C(=O)C2=O)N(CCc2ccc(O)cc2)C1=O	none (no result: OX1R antag-1, GPR7 antagonist, OX1R antag-2, CHO parental Ca)
O=c1ccc(Cc2ccccn2)n[nH]1	none
